Active and inactive are the calls of the source. The rule behind the calls is not given here.
How the values were obtained:
[1] = target: T1, Protein phosphatase 1A (Mus musculus) (UniProt P49443); experiment: Activation of mouse recombinant GST-tagged PP2Calpha assessed as phosphate release using para-Nitrophenyl phosphate substrate
T1 sequence (whole entry): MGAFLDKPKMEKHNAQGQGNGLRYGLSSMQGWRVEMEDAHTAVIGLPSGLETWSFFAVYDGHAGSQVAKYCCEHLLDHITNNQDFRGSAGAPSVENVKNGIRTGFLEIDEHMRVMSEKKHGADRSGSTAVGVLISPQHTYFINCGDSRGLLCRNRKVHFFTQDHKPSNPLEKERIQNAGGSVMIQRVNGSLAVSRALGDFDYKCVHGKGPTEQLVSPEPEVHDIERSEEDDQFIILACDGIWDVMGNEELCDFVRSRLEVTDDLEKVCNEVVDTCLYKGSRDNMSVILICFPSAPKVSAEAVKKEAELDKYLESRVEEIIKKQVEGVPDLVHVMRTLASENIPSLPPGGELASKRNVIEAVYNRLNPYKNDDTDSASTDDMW
Method in brief: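 Mouse wild-type GST-PP2Cα fusion (1 µg) at rt in 0.1 M Tris-HCl pH 8.0, 2 mM DTT, with varied MnCl₂ or compound. Substrate 5 mM p-nitrophenyl phosphate, 30 min. Stopped with 0.5% SDS, A410. Triplicates, mean ± SD versus concentration.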

[2] = target: T1, Protein phosphatase 1A (Mus musculus); experiment: Activation of mouse recombinant GST-tagged PP2Calpha assessed as phosphate release using octapeptide-phosphate substrate RRRRPp-TPA
Method in brief: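 Mouse wild-type GST-PP2Cα fusion (2 µg) at rt in 0.1 M Tris-HCl pH 8.0, 2 mM DTT, with varied MnCl₂ or compound. Phosphopeptide RRRRPpTPA at 5 µM final, 15 min. Stopped with malachite green, 15 min color, A650. No-enzyme blanks subtracted; triplicates, mean ± SD versus concentration.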

[3] = Activation of PDHP in presence of 5 mM Mn2+
Method in brief: (§1)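 Triplicate wells. PDHP and PDH incubated 37 °C 30 min. NaF stop, then pyruvate-ADP and NAD/cocarboxylase/CoA mix, 2 min rt. Activity read as absorbance change at 340 nm; data pooled from two experiments with separately synthesized samples.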

[4] = Activation of PDHP in absence of 5 mM Mn2+; method in brief: as §1

Compound | Activity [1] | Activity [2] | Activity [3] | Activity [4]
CO[C@@H]1[C@@H](O)[C@@H](O)[C@H](O)[C@H](O)[C@H]1C[C@@H]1O[C@H](CO)[C@H](O)[C@H](O)[C@H]1O | inactive | inactive | inactive | inactive
CO[C@@H]1[C@@H](O)[C@@H](O)[C@H](O)[C@H](O)[C@H]1O[C@@H]1O[C@H](CO)[C@H](O)[C@H](O)[C@H]1N | inactive | Active | Active | inactive
CO[C@@H]1[C@@H](O)[C@@H](O)[C@H](O)[C@H](O)[C@H]1C[C@@H]1O[C@H](CO)[C@H](O)[C@H](O)[C@H]1N | inactive | inactive | Active | inactive

Source: ChEMBL document CHEMBL1156862, “Synthesis of C-glycoside analogues of beta-galactosamine-(1-->4)-3-O-methyl-D-chiro-inositol and assay as activator of protein phosphatases PDHP and PP2Calpha” (Bioorg Med Chem, 2010)
